Laboratory results reported in publication PMC10883374 (Science Advances, 2022).

How the values were obtained:
[1] = target: dSAMTOR (WT, full-length) (Drosophila melanogaster, UniProt Q9W138); test: ITC ligand binding, WT dSAMTOR; settings: ITC, 25°C, WT dSAMTOR
Outline: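 Full-length dSAMTOR was expressed as His6-SUMO fusion in E. coli BL21 (DE3), Ni-NTA purified, tag-cleaved, then gel-filtered into 10 mM Hepes pH 7.5, 150 mM NaCl, 1 mM DTT. ITC ran at 25°C: 20 × 2 µl injections of 1 mM SAM or SAH into 0.2 mM protein, discarding an initial 0.8 µl injection, with a buffer background titration. Single-site nonlinear least-squares fit gave ΔH, n and Kd.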

[2] = target: D162A mutant dSAMTOR (Drosophila melanogaster, UniProt Q9W138, D162A); test: ITC ligand binding, D162A dSAMTOR; settings: 25°C, ND = not detected
Outline: (§1)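 Tag-free dSAMTOR, expressed as His6-SUMO fusion in E. coli BL21(DE3), purified by Ni-NTA and gel filtration into 10 mM Hepes pH 7.5, 150 mM NaCl, 1 mM DTT. At 25°C, 1 mM SAM or SAH was titrated into 0.2 mM protein over 20 injections, with a background titration into buffer. Single-site fit gave Kd, ΔH and n; ΔG and ΔS were calculated. Runs: three for measurable binding, two for undetectable binding.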

[3] = target: hSAMTOR; settings: read-out: dissociation constant (Kd); cited from earlier work
[4] = target: F135A mutant dSAMTOR (Drosophila melanogaster, UniProt Q9W138, F135A); test: ITC ligand binding, F135A dSAMTOR; settings: ITC
Outline: as §1

[5] = target: L151A mutant dSAMTOR (Drosophila melanogaster, UniProt Q9W138, L151A); test: ITC ligand binding, L151A dSAMTOR; settings: 25°C, ND = not detected
Outline: as §1

[6] = target: D150A mutant dSAMTOR (Drosophila melanogaster, UniProt Q9W138, D150A); test: ITC ligand binding, D150A dSAMTOR; settings: 25°C, ND = not detected
Outline: as §1

[7] = target: L163A mutant dSAMTOR (Drosophila melanogaster, UniProt Q9W138, F163A); test: ITC ligand binding, L163A dSAMTOR; settings: 25°C, L163A dSAMTOR (text b27: F163A), ND = not detected
Outline: as §1

[8] = target: M202A mutant dSAMTOR (Drosophila melanogaster, UniProt Q9W138, M202A); test: ITC ligand binding, M202A dSAMTOR; settings: 25°C, ND = not detected
Outline: as §1

[9] = target: T1, hSAMTOR (WT) interaction with GATOR1-KICSTOR (Homo sapiens, UniProt Q1RMZ1); settings: previous cell biology data; cited from earlier work
T1 sequence (Q1RMZ1 1-405): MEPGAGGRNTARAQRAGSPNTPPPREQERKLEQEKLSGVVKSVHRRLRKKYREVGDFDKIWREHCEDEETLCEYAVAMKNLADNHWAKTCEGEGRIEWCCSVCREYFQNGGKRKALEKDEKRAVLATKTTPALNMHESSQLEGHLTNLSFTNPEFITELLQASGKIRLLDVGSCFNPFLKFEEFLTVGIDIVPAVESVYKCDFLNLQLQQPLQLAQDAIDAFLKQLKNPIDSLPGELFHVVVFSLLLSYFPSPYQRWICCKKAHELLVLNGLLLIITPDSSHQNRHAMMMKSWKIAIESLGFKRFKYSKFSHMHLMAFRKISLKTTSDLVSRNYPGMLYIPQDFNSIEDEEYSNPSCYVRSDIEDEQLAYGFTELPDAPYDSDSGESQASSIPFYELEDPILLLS

[10] = target: V66W/E67P mutant dSAMTOR (Drosophila melanogaster, UniProt Q9W138, E67P/V66W); test: ITC ligand binding, V66W/E67P dSAMTOR; settings: ITC, 25°C, V66W/E67P dSAMTOR
Outline: as §1

[11] = target: L197A mutant dSAMTOR (Drosophila melanogaster, UniProt Q9W138, L197A); test: ITC ligand binding, L197A dSAMTOR; settings: 25°C, ND = not detected
Outline: as §1

[12] = target: Y201A mutant dSAMTOR (Drosophila melanogaster, UniProt Q9W138, Y201A); test: ITC ligand binding, Y201A dSAMTOR
Outline: as §1

[13] = target: N-terminal truncated dSAMTOR (Δ1-64) (Drosophila melanogaster, UniProt Q9W138); test: ITC ligand binding, Δ1-64 dSAMTOR; settings: ITC, 25°C, Δ1-64 dSAMTOR
Outline: as §1

[14] = target: R73A mutant dSAMTOR (Drosophila melanogaster, UniProt Q9W138, R73A); test: ITC ligand binding, R73A dSAMTOR; settings: 25°C, ND = not detected
Outline: as §1

Sequence of N-terminal truncated dSAMTOR (Δ1-64) (Q9W138 65-302, stated change not applied): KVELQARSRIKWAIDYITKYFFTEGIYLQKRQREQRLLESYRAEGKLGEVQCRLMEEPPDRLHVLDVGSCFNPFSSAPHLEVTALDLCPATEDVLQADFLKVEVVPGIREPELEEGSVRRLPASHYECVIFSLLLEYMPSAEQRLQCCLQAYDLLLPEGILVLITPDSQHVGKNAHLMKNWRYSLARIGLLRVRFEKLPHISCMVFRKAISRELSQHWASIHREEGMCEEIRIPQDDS
Sequence of dSAMTOR (WT, full-length) (Q9W138 whole entry, the tested form may be a part): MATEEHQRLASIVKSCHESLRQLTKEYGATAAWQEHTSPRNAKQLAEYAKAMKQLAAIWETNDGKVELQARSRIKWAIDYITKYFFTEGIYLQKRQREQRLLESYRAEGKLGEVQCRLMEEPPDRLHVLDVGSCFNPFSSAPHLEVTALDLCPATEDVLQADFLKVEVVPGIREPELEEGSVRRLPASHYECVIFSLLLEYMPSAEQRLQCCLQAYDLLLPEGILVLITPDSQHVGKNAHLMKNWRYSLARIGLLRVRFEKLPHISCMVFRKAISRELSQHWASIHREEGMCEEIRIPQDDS
Sequence of F135A mutant dSAMTOR (Q9W138 whole entry F135A): as the sequence (Q9W138 whole entry, the tested form may be a part) above, with F135A counted along it
Sequence of Y201A mutant dSAMTOR (Q9W138 whole entry Y201A): as the sequence (Q9W138 whole entry, the tested form may be a part) above, with Y201A counted along it
Sequence of V66W/E67P mutant dSAMTOR (Q9W138 whole entry V66W/E67P): as the sequence (Q9W138 whole entry, the tested form may be a part) above, with V66W, E67P counted along it
Sequence of D150A mutant dSAMTOR (Q9W138 whole entry D150A): as the sequence (Q9W138 whole entry, the tested form may be a part) above, with D150A counted along it
Sequence of L163A mutant dSAMTOR (Q9W138 whole entry F163A): as the sequence (Q9W138 whole entry, the tested form may be a part) above, with F163A counted along it
Sequence of D162A mutant dSAMTOR (Q9W138 whole entry D162A, the tested form may be a part): as the sequence (Q9W138 whole entry, the tested form may be a part) above, with D162A counted along it
Sequence of R73A mutant dSAMTOR (Q9W138 whole entry R73A): as the sequence (Q9W138 whole entry, the tested form may be a part) above, with R73A counted along it
Sequence of L197A mutant dSAMTOR (Q9W138 whole entry L197A): as the sequence (Q9W138 whole entry, the tested form may be a part) above, with L197A counted along it
Sequence of L151A mutant dSAMTOR (Q9W138 whole entry L151A): as the sequence (Q9W138 whole entry, the tested form may be a part) above, with L151A counted along it
Sequence of M202A mutant dSAMTOR (Q9W138 whole entry M202A): as the sequence (Q9W138 whole entry, the tested form may be a part) above, with M202A counted along it

Nc1ncnc2c1ncn2[C@@H]1O[C@H](CO)[C@@H](O)[C@H]1O [adenosine]
Kd [1]: no measurable binding

Nc1ncnc2c1ncn2[C@@H]1O[C@H](CSCC[C@H](N)C(=O)O)[C@@H](O)[C@H]1O [SAH, S-adenosyl-L-homocysteine]
Kd [2]: completely abolish SAH binding | Kd [3]: 4.6 µM | increase of binding affinity compared to the WT dSAMTOR ([4]; F135A vs WT dSAMTOR): < 2 fold | Kd ([4]; 25°C, F135A dSAMTOR): 4.76 ± 0.71 µM | TΔS ([4]; 25°C, F135A dSAMTOR): -1.26 kcal/mol | n value ([4]; 25°C, F135A dSAMTOR): 0.80 ± 0.02 | ΔH ([4]; 25°C, F135A dSAMTOR): -8.52 ± 0.51 kcal/mol | Kd [5]: completely abolish SAH binding | Kd [6]: completely abolish SAH binding | Kd [7]: completely abolish SAH binding | Kd [8]: completely abolish SAH binding | effect of ligand binding on interaction of hSAMTOR with GATOR1-KICSTOR [9]: can disrupt the interaction of hSAMTOR with GATOR1-KICSTOR | Kd [10]: 11.3 ± 0.37 µM | n value [10]: 1.02 ± 0.02 | ΔH [10]: -5.09 ± 0.12 kcal/mol | Kd [11]: completely abolish SAH binding | Kd ([12]; 25°C, Y201A dSAMTOR): 67.3 ± 6.03 µM | TΔS ([12]; 25°C, Y201A dSAMTOR): 2.80 kcal/mol | n value ([12]; 25°C, Y201A dSAMTOR): 0.74 ± 0.02 | ΔH ([12]; 25°C, Y201A dSAMTOR): -2.89 ± 0.17 kcal/mol | decrease of binding affinity compared to the WT dSAMTOR ([12]; Y201A vs WT dSAMTOR): 7.7 fold | Kd [1]: 8.7 ± 0.92 µM | TΔS [1]: -2.99 kcal/mol | n value [1]: 0.81 ± 0.09 | ΔH [1]: -9.94 ± 1.48 kcal/mol | Kd [13]: 13.1 ± 0.8 µM | TΔS [13]: -8.08 kcal/mol | n value [13]: 0.67 ± 0.04 | ΔH [13]: -14.70 ± 1.05 kcal/mol | Kd [14]: completely abolish SAH binding

CSCC[C@H](N)C(=O)O [methionine]
Kd [1]: no measurable binding
